# TAAR1 antagonist: antagonists of human TAAR1; AID 624466; inhibition, % at 3 µM; Q96RJ0; hit rate 1.5% among 360,000; CHO RD-HGA16 TAAR1, Fluo-8 calcium fluorescence, antagonist;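 active = inhibition above a per-plate cutoff, the mean inhibition of test compounds on that plate plus 3 SD, cut at about 49% in these data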;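 note: 0% = DMSO plus EC80 beta-PEA response and 100% = DMSO alone without agonist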
# Target sequence (Q96RJ0 whole entry, looked up): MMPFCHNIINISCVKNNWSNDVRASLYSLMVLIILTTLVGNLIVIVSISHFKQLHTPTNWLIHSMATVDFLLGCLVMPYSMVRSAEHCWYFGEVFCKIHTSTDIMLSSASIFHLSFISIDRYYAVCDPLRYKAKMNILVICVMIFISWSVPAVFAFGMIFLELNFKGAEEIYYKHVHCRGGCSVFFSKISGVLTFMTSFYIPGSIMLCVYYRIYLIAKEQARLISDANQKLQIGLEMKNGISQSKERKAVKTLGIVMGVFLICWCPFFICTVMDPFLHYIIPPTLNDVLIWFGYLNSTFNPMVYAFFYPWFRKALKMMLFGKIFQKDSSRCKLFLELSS
#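 Test system – hTAAR1-expressing CHO RD-HGA16 cells, Gα16-coupled · Reagent – β-PEA at EC80 concentration, post-compound challenge · Compound dosing – 3 µM, single point · Timing – 140 s kinetic read after compound, 140 s after agonist · Detection – Fluo-8 intracellular calcium dye fluorescence, real-time kinetic reads · Control set – DMSO and EC80 PEA controls · Repeats – n of 1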
# GPR7 antag: human neuropeptides B/W receptor 1 antagonism. P48145. GPR7-expressing cells, fluorescence antagonist assay. inhibition, % at 4.4 µM. hit rate 1.1% among 290,000. AID 1861; in the data active = inhibition above about 16%, passing the limit was not always enough;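 note: cells stimulated with the agonist NPW; 0% = agonist with vehicle and 100% = vehicle without agonist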
# Target sequence (P48145 whole entry, looked up): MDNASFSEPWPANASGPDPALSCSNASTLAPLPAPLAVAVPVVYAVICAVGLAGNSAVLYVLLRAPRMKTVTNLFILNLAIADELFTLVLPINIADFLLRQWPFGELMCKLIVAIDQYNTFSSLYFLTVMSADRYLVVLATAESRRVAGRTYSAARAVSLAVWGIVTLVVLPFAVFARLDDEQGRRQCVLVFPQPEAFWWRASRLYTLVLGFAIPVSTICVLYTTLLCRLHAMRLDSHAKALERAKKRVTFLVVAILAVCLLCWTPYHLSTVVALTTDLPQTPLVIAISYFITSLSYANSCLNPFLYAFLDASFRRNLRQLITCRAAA
# TAAR1 agonist: human TAAR1 agonism | Q96RJ0 | CHO RD-HGA16 TAAR1, Fluo-8 calcium fluorescence; vehicle wells 0%, saturating PEA agonist 100% | activation, % at 3 µM | hit rate 0.99% among 360,000 | AID 624467;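 active = activation above the mean activation of all test compounds in the run plus 3 SD, cut at about 38% in these data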
#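 Benchmarks: low control DMSO, high control PEA (EC100); System: CHO RD-HGA16 cells carrying human TAAR1 plus Gα16; Detection: Fluo-8 fluorescence, 5 s baseline then 140 s kinetic read; Schedule: 17-24 h plating, Fluo-8 75 min 37 °C, 30 min RT; Read-out basis: % activation from peak over basal fluorescence ratio, DMSO-to-PEA scaled.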
# OX1R antag-1: OX1R (human) antagonism | O43613 | OX1R-expressing cells, FRET antagonist read-out | inhibition, % at 6.6 µM | hit rate 1.8% among 330,000; in the data active = inhibition mostly above about 38%, no sharp cut-off; inactive = mostly below about 40%;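 note: 0% = agonist challenge alone and 100% = reference antagonist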
# OX1R antag-2: human HCRTR1 antagonism; AID 434989; inhibition, % at 5 µM; hit rate 0.43% among 330,000; CHO/OX1R cells, Fluo-8 calcium fluorescence, orexin A;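 active = inhibition above its plate's threshold, mean inhibition of all tested compounds on the plate plus 3 SD, cut at about 37% in these data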;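 note: 0% = orexin A challenge wells and 100% = SB-334867-A antagonist wells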
# CHO parental Ca: counter-screen: ATP calcium response change in parental CHO cells | inhibition, % at 5.6 µM | parental CHO-K1, ATP-induced calcium, Fluo-8 fluorescence | hit rate 0.63% among 330,000 | AID 463079;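 active = inhibition above that plate's mean sample inhibition plus 3 SD, cut at about 26% in these data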;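 note: 0% = ATP-challenged DMSO wells and 100% = DMSO wells without ATP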
#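 Assay system: parental CHO cells; Read-out basis: percent inhibition of ATP-evoked calcium rise, normalized to controls; Benchmarks: ATP and no-ATP DMSO wells; Compound dosing: single nominal dose of 5.6 µM per compound; Signal: Fluo-8 calcium dye fluorescence; Also added: ATP as calcium-mobilizing challenge; Repeats: singlicate.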
# An asterisk follows results filed as active; . = no result given. In the library only some 4.5% were active in any assay of this set; here they are far more common.
SMILES,TAAR1 antagonist,GPR7 antag,TAAR1 agonist,OX1R antag-1,OX1R antag-2,CHO parental Ca
COc1ccc(C(=O)/C=C/Nc2ccc(NC(C)=O)cc2)cc1OC,4.0,-5.7,3.1,14.2,-13.9,-18.0
O=C(Nc1ccncc1)c1ccc(Cl)c(S(=O)(=O)N2CCc3ccccc32)c1,62.9*,.,15.1,49.6*,34.3,43.7*
C=CCn1c(=N)c(C(=O)OCC)cc2c(=O)n3cccc(C)c3nc21,.,-3.1,.,110.2*,-14.7,-9.4
C#CCNC(=O)C[C@H]1C[C@@]2(C(=O)OC)C(=C[C@H](C(C)(C)C)O[C@@H]2C)N(CCC2=CCCCC2)C1=O,-23.4,.,-2.4,.,.,.
O=c1c(-c2nnc(SCc3ccc(Cl)cc3Cl)o2)cccn1Cc1ccccc1,10.0,-5.3,5.9,51.7*,49.1*,43.0*
COc1cc(-c2c(C#N)c(N)nc3c2CCCC3)ccc1O,-5.1,-5.6,6.6,0.9,-28.7,-17.9
CC[N+]1=C(C)C(C)(C)c2cc(C)ccc21,16.8,0.8,2.1,43.3,70.0*,63.9*
COc1ccc(N2CCN(C(=O)CSc3nc4ccccc4c(=O)[nH]3)CC2)cc1,-8.4,-8.3,-1.9,31.1,-20.9,-11.9
Cc1cccc(NC(=O)CCS(=O)(=O)c2cccc3nsnc23)c1C,-4.3,-0.6,5.1,63.3*,-27.2,-23.9
NC(=O)CN1C(=O)C(O)(CC(=O)c2ccccc2O)c2ccccc21 (centres undefined),3.9,-14.6,0.6,55.6*,5.8,2.8
CN(Cc1ccccc1)C(=O)c1ccc(Nc2nc(C(N)Cc3ccccc3)cs2)nc1 (centres undefined),45.4,.,44.8*,.,.,.
CCNC(=S)Nc1ccc2c(c1)c(=O)n(C)n2-c1ccc(C(C)(C)C)cc1,-31.4,.,2.0,.,.,.
O=C1NC(=Nc2ccccc2)c2ccc([N+](=O)[O-])cc21,-6.0,-4.4,-0.4,74.3*,-4.7,-4.2
OC(COC(c1ccccc1)c1ccccc1)CN1CCc2ccccc2C1 (centres undefined),-0.9,-1.3,4.7,11.9,-57.2,-24.4
Cc1ccc(C)c(S(=O)(=O)NCc2ccncc2)c1,-1.4,2.5,19.6,5.8,1.7,1.1
CC1(c2nnc(-c3ccncc3)o2)CC(c2c(Cl)cccc2Cl)=NO1 (centres undefined),32.4,.,13.2,8.5,-23.4,-5.2
CCOC(=O)C1CCN(c2ncnc3c2oc2ccccc23)CC1,4.1,-2.0,8.8,61.8*,19.0,-9.3
COc1ccc(/C=C2/SC(=S)N(Cc3ccccc3)C2=O)cc1O,-44.3,-18.0,15.1,.,.,.
CNc1nc(NCc2ccccc2)c2sccc2n1,31.0,.,46.1*,.,.,.
CCc1nnc(N/N=C/c2c(C)[nH]c3ccccc23)n1N,-10.4,-9.7,0.5,67.8*,3.2,12.1
O=C1CCCN1CCCNc1nc(NCc2cccs2)nc2ccsc12,98.8*,.,92.4*,.,.,.
CCOC(=O)C1CCN(C(=O)COC(=O)CSc2ccc(C(N)=O)cc2[N+](=O)[O-])CC1,-1.4,-9.8,-0.2,55.1*,-10.9,-4.8
NC(=O)N/N=C/c1ccc([N+](=O)[O-])o1,-13.3,.,1.5,66.2*,-2.6,3.8
CC(C)C[C@H]1COc2cc(NCc3ccc(Cl)c(Cl)c3)ccc2S(=O)(=O)N1,36.6,.,26.2,.,.,.
Cc1cc(C)n(-c2nc(Nc3ccccc3C)nc(-n3nc(C)cc3C)n2)n1,87.5*,6.3,39.1*,14.4,26.9,25.7
SMILES,TAAR1 antagonist,GPR7 antag,TAAR1 agonist,OX1R antag-1,OX1R antag-2,CHO parental Ca
CC1C(=O)N(Cc2cn(CCC3OCCCO3)nn2)CCS(=O)(=O)N1Cc1ccc(-c2ccc(Cl)c(Cl)c2)cc1 (centres undefined),69.1*,.,14.8,.,.,.
O=C(CCC(=O)N1CCN(c2ccc(C(F)(F)F)cn2)CC1)c1cccs1,-6.7,.,4.7,0.4,5.2,-12.3
COc1ccc(NC(=O)C2CCN(S(=O)(=O)c3ccc4c(c3)NC(=O)CO4)CC2)cc1,-4.3,5.1,0.1,-0.1,-14.0,-2.0
COc1ccc2nc(C)cc(N/N=C/c3cccc(OC)c3O)c2c1,-8.1,-13.9,-0.5,1.5,-32.4,-26.2
CCOc1ccccc1NC(=O)C(Sc1ccccc1)c1ccccc1 (centres undefined),56.9*,-21.3,12.4,37.3,58.9*,57.2*
CCc1c(C(=O)Nc2ccc(OC)c(Cl)c2)[nH]c(C)c1C(C)=O,20.1,-6.8,15.0,89.1*,49.5*,32.2*
COc1ccc(S(=O)(=O)N2C[C@H]3CON(C)[C@H]3C[C@H]2c2ccc(-c3cc4ccccc4o3)cc2)cc1,7.3,.,3.7,.,.,.
COc1cc(/C=N/NS(=O)(=O)c2ccc(C)c([N+](=O)[O-])c2)cc([N+](=O)[O-])c1O,-8.3,-9.9,3.7,9.4,1.6,-8.4
COc1ccc(-c2cc(=O)n(CCC#N)[nH]2)cc1,-29.9,-6.9,0.4,17.2,2.6,3.9
O=[N+]([O-])c1ccc(Nc2ccccc2O)c2nonc12,-8.5,-12.3,4.1,.,.,.
O=S(=O)(c1cccc2cccnc12)n1cnc2ccccc21,-3.6,12.4*,2.7,21.5,-17.2,-11.8
CCOC(=O)Cn1c(=NC(=O)c2cc(-c3cccs3)nc3ccccc23)sc2cc(S(N)(=O)=O)ccc21,24.1,2.8,10.6,25.6,13.8,-4.8
CC1CCCC(NC(=O)C2CCCN2S(=O)(=O)c2cccc3nsnc23)C1C (centres undefined),-4.7,1.8,0.3,70.6*,-27.7,-15.2
O=C(Nc1ccc(N2CCOCC2)cc1)c1csc([C@H]2C[C@H](O)[C@@H](CO)O2)n1,-20.9,.,1.6,.,.,.
CCNC(=S)NNC(=O)c1cc(-c2ccc(OC)cc2)nc2ccccc12,11.1,-9.7,0.0,10.7,-21.7,-21.7
COCCNc1nc(NCc2cccs2)nc2ccsc12,103.9*,.,122.2*,.,.,.
Cc1ccc(C(O)c2ncc(-c3ccc(Cl)cc3)[nH]2)cc1 (centres undefined),-0.7,.,4.3,.,.,.
CS(=O)(=O)c1ccc(Cl)c(NC(=O)CN2CCN(C(=O)c3cccs3)CC2)c1,-22.9,.,4.2,1.6,-7.5,-3.6
COc1ccc(-c2cc(C(=O)Nc3ccc(OC)c(OC)c3)[nH]n2)c(C)c1,5.0,.,4.4,.,.,.
O=C(Nc1ccccc1C(=O)N1CCOCC1)c1ccc([N+](=O)[O-])cc1,6.5,-11.5,2.9,47.3*,-13.8,-9.3
CCCCNC(=O)C1(C)CCCCN1C(=O)c1ccc(C)c(F)c1 (centres undefined),-14.3,.,1.3,.,.,.
Oc1ccc(Oc2ccc3c(C(F)(F)F)cc(C(F)(F)F)nc3n2)cc1,-15.6,9.5,3.9,-0.8,13.4,48.5*
CC(C)Nc1nc(NCCN2CCCC2)c2sc(-c3ccccc3)cc2n1,-5.2,.,0.6,.,.,.
Cc1cc(Br)ccc1Nc1nc(N)nc(N)c1N=O,-14.3,.,16.7,.,.,.
OC1c2c(F)cccc2N=C2CCCCCN21 (centres undefined),-15.8,.,-0.1,.,.,.
